Measured values published in ChEMBL document CHEMBL1124070, “Potential anticancer agents: 5-(N-substituted-aminocarbonyl)- and 5-(N-substituted-aminothiocarbonyl)-5,6,7,8-tetrahydrofolic acids” (J Med Chem, 1988).
The source made the active and inactive calls. No cut-off for these calls is given here.

Experiments:
HEp-2 [1] = assay: Dose of compound required to inhibit colony formation of H.Ep-2 cells; format: functional, cell-based; details: Homo sapiens
Method in brief: (§1)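 Colony-forming viability assay in H.Ep.-2 cells. The ED50 is the concentration that inhibits colony formation by 50%.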

HEp-2 [2] = assay: Effective dose required to inhibit colony formation of H.Ep-2 cells; format: functional; details: Homo sapiens, read-out: ED50 (the source's name); method in brief: as §1
P388 = assay: Compound was tested for cytotoxicity against P388 cells; IA=Inactive; format: functional, cell-based; details: Mus musculus
[3] = Compound was tested for activity against 10 isolated folate-utilizing enzymes; IA=Inactive
L1210 = assay: Compound was tested for activity against L1210 cells in mice; IA=Inactive; format: functional, cell-based; details: Mus musculus

For CCOC(=O)CCCCCC/N=C(\S)N1c2c(O)nc(N)nc2NCC1CNc1ccc(C(=O)NC(CCC(=O)O)C(=O)O)cc1 (stereo not given), which IC50 (HEp-2 [1]) is on record?
Its IC50 is over 25 µM.

For CCOC(=O)CCCCCNC(=O)N1c2c(O)nc(N)nc2NCC1CNc1ccc(C(=O)NC(CCC(=O)O)C(=O)O)cc1 (stereo not given), which EC50 (HEp-2 [2]) is on record?
The EC50 was 13 µM.

What about the Cytotoxicity (P388) of the same compound?
Its Cytotoxicity is “inactive”.

Which results are given for CCOC(=O)CCCCCCNC(=O)N1c2c(O)nc(N)nc2NCC1CNc1ccc(C(=O)NC(CCC(=O)O)C(=O)O)cc1 (stereo not given)?
EC50 (HEp-2 [2]): 4 µM; Cytotoxicity (P388): inactive

For Nc1nc(O)c2c(n1)NCC(CNc1ccc(C(=O)NC(CCC(=O)O)C(=O)O)cc1)N2C(=O)NCCCl (stereo not given), which Activity [3] is on record?
Its Activity is “inactive”.

And the Cytotoxicity (L1210)?
The Cytotoxicity was “inactive”.

For Nc1nc(O)c2c(n1)NCC(CNc1ccc(C(=O)NC(CCC(=O)O)C(=O)O)cc1)N2/C(S)=N/c1ccccc1 (stereo not given), which Activity [3] is on record?
Its Activity is “inactive”.

And the Cytotoxicity (L1210)?
Its Cytotoxicity is “inactive”.

For CC/N=C(\S)N1c2c(O)nc(N)nc2NCC1CNc1ccc(C(=O)NC(CCC(=O)O)C(=O)O)cc1 (stereo not given), which Activity [3] is on record?
Its Activity is “inactive”.

What about the Cytotoxicity (L1210) of the same compound?
The Cytotoxicity was “inactive”.

With CCOC(=O)CCCCCCCNC(=O)N1c2c(O)nc(N)nc2NCC1CNc1ccc(C(=O)NC(CCC(=O)O)C(=O)O)cc1 (stereo not given) as the compound, how does the EC50 (HEp-2 [2]) read?
Its EC50 is 24 µM.

Which IC50 (HEp-2 [1]) does the source give for CCOC(=O)CCCCCCC/N=C(\S)N1c2c(O)nc(N)nc2NCC1CNc1ccc(C(=O)NC(CCC(=O)O)C(=O)O)cc1 (stereo not given) here?
The IC50 was over 25 µM.

For NC(=O)N1c2c(O)nc(N)nc2NCC1CNc1ccc(C(=O)NC(CCC(=O)O)C(=O)O)cc1 (stereo not given), which Activity [3] is on record?
The Activity was “inactive”.

And the Cytotoxicity (L1210)?
The Cytotoxicity was “inactive”.

For CCOC(=O)CCCCC/N=C(\S)N1c2c(O)nc(N)nc2NCC1CNc1ccc(C(=O)NC(CCC(=O)O)C(=O)O)cc1 (stereo not given), which IC50 (HEp-2 [1]) is on record?
The IC50 was over 25 µM.

What does the source list for CCOC(=O)CCCCCCCC/N=C(\S)N1c2c(O)nc(N)nc2NCC1CNc1ccc(C(=O)NC(CCC(=O)O)C(=O)O)cc1 (stereo not given)?
Cytotoxicity (P388): inactive; IC50 (HEp-2 [1]): > 25 µM

What does the source list for CCOC(=O)CCCCCCCCNC(=O)N1c2c(O)nc(N)nc2NCC1CNc1ccc(C(=O)NC(CCC(=O)O)C(=O)O)cc1 (stereo not given)?
EC50 (HEp-2 [2]): 35 µM; Cytotoxicity (P388): inactive
